This is a sample that favours compounds with a hit; in the whole collection about 2.2% have one here.
Wee1 degr inh: blocks degradation of human Wee1 kinase; P30291; HeLa Luc-Wee1K328M stability, luciferase luminescence; 100% = proteasome inhibitor MG132 effect; reporter increase, % at 5 µM; 220,000 tested, 1.2% active; AID 1321;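 active means activation above the mean of all tested compounds plus 3 SD, set per screening run, cut at about 8.8% in these data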;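 further: cells exposed to compound for 20 h before luminescence read; 0% = DMSO alone and 100% = MG132 at 30 µM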
KLK5 inh: kallikrein 5 (human) inhibition; recombinant hK5, fluorogenic AMC substrate cleavage; inhibition, % at 5 µM; 210,000 tested, 0.59% active; Q9Y337; AID 873;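 active means inhibition of 40% or more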;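 further: 0% = enzyme controls without compound and 100% = no-enzyme blanks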
FXIa inh: inhibitors of human coagulation factor XIa; AID 798; inhibition, % at 5 µM; purified FXIa, Boc-Glu-Ala-Arg-AMC fluorogenic substrate; 220,000 tested, 0.14% active;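 active means inhibition of at least 40%; inactive means inhibition below 40%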;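 further: fluorescence of freed AMC excited at 355 nm; 0% = enzyme without compound and 100% = no enzyme blank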
Target sequence (P03951 19-387 limits assumed): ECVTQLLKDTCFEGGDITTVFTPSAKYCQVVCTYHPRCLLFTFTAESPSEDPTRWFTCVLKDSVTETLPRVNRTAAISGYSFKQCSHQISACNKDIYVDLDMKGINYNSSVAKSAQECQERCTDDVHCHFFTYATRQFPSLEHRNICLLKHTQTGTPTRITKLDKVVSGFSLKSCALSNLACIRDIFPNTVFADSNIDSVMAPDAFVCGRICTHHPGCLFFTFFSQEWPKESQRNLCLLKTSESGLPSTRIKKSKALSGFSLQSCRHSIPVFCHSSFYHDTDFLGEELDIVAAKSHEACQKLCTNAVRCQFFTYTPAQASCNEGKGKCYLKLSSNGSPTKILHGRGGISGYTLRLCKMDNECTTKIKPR
Target sequence (P03951 388-625 limits assumed): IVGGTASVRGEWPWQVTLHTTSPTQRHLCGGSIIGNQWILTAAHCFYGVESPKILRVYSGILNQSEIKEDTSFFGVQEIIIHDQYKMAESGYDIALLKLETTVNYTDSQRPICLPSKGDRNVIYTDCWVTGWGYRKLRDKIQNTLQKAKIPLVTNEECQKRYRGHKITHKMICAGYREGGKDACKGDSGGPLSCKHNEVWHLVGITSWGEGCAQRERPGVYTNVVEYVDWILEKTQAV
FXIIa inh: blocks human coagulation factor XIIa protease activity; P00748; purified FXIIa, Boc-QGR-AMC fluorogenic substrate, 2 h; inhibition, % at 5 µM; 220,000 tested, 0.3% active; in the data active means inhibition above about 40%;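 further: 0% = enzyme with no compound and 100% = blank without enzyme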
Thrombin inh: blocks human thrombin protease activity. 220,000 tested, 0.26% active. P00734. inhibition, % at 5 µM. alpha-thrombin, Boc-VPR-AMC fluorogenic substrate cleavage;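 active means inhibition at or above 40%; inactive means inhibition below 40%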;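 further: 0% = enzyme with no compound and 100% = wells without enzyme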
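Test system: human alpha-thrombin; medium: pH 7.5 Tris-saline with Tween 20; times: reaction at room temperature; signal: AMC fluorescence at 355 nm excitation and 460 nm emission; also added: Boc-VPR-AMC substrate, 15 µM final; dosing: one concentration per compound, 5 µM, with 0.2% DMSO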
* hit, by the source's call; . = not tested or not shown.

SMILES | Wee1 degr inh | KLK5 inh | FXIa inh | FXIIa inh | Thrombin inh
COc1ccc(N(C(=O)c2ccco2)S(=O)(=O)c2ccc(F)cc2)cc1 | -1 | 0 | 9 | 14 | 42*
COc1cc(C(=O)N2CCN(C/C=C/c3ccccc3)CC2)cc(OC)c1OC | 0 | 14 | 9 | 19 | 1
Cc1ccnn1CC(=O)N/N=C/c1ccco1 | 2 | -1 | -9 | -3 | -3
Fc1ccc(NC(=S)Nc2cccnc2)c(Cl)c1 | 1 | -12 | 1 | 2 | 1
N/C(=N\OC(=O)c1ccc(Cl)cc1Cl)c1ccccn1 | -5 | 53* | 31 | 29 | -4
Cc1ccc(Cl)cc1N1CCN(C(=O)CN2C(=O)c3cccc4cccc2c34)CC1 | 3 | 62* | 4 | 7 | 24
C(=N\Nc1nncc2ccccc12)/c1ccccc1 | 7 | 0 | 2 | 8 | -3
CC(=O)OCC(=O)[C@@]12OC(C)(C)O[C@@H]1C[C@H]1[C@@H]3C[C@H](F)C4=CC(=O)C=C[C@]4(C)[C@@]3(F)[C@@H](O)C[C@@]12C | 11* | -6 | 5 | 3 | .
c1ccc2sc(NCC3CCCO3)nc2c1 (stereo not given) | 9.4* | 11 | -2 | 0 | -4
CC1CCC2C(=O)N(c3ccccc3OC(=O)c3ccccc3F)C(=O)C2C1 (stereo not given) | 9.5* | 2 | -1 | 6 | -3
CCN(CC)CCCNC(=O)c1ccc2c(Cl)c3c(nc2c1)CCCC3 | 3 | -3 | -5 | 7 | 11
CCN(c1ccccc1)S(=O)(=O)c1cc(NC(=O)CSc2n[nH]c(=O)[nH]c2=O)ccc1Cl | 9.2* | 5 | 3 | 8 | 4
CCOC(=O)c1cnc(SC)nc1N | 0 | -22 | -3 | -6 | -9
Cc1cc(C)c(S(=O)(=O)N2CCCCC2)c(C)c1N(C)S(=O)(=O)c1ccc(Cl)cc1 | 0 | -4 | 22 | 23 | -13
CC1(C)Cc2ccccc2-c2n[nH]c(=S)n21 | 9.5* | -21 | 6 | 14 | -4
O=C(O)CC1(CC(=O)NCc2ccncc2)CCCCC1 | 2 | 37 | 28 | 41* | 15
COc1cccc(C2CC(c3ccc(Br)cc3)=NN2C(=O)c2ccncc2)c1OC (stereo not given) | 9.0* | -9 | -3 | 6 | 4
O=C(Nc1nc2c(s1)CN(Cc1ccccc1)CC2)c1c(F)cccc1F | -1 | -6 | -1 | 9 | -6
Oc1ccc2ccccc2c1C=NC12CN3CCN(CN(C3)C1)C2 | 0 | 44* | 0 | 13 | 5
CNC(=O)c1c(Br)cnn1-c1ccc(C)cc1 | 9.2* | . | -4 | 9 | -7
CCC(=O)OCCn1c(=O)c2cc3c(=O)n(CCOC(=O)CC)c(=O)c3cc2c1=O | 0 | -2 | 20 | 54* | 4
Cn1c(CSCc2ccccc2)nnc1SCC(=O)Nc1ccc(C(=O)O)cc1 | 1 | . | 3 | 9 | -1
O=C(Nc1nc2ccccc2n1CCN1CCOCC1)c1ccc(COc2ccccc2Br)o1 | 5 | -8 | -1 | 1 | 1
Cc1cc(C)n(CC(=O)N/N=C/c2ccco2)n1 | 9.2* | -9 | -1 | 2 | -1
C=CCn1c(SCC(=O)N2CCN(c3ccccc3)CC2)nnc1-c1ccco1 | 1 | -3 | -1 | 4 | -3
SMILES | Wee1 degr inh | KLK5 inh | FXIa inh | FXIIa inh | Thrombin inh
CC(=O)Nc1ccc(NC(=O)CCn2c(=S)oc3ccccc32)cc1 | 2 | 19 | 26 | 49* | 28
Cc1cc(C)cc(-n2cc(C(=O)O)c(=O)cc2C)c1 | 0 | -1 | -4 | 7 | -9
COC(=O)c1cnc(N2CCOCC2)nc1C(F)(F)F | 10* | -8 | 5 | 7 | -3
CCOC(=O)c1c(C)[nH]c(C)c1C(=O)CN1C(=O)NC(CC(C)C)C1=O (stereo not given) | 9.4* | -7 | 2 | 10 | 0
COc1ccc(C2CC(c3ccccc3)=NN2C(=O)COC(=O)/C=C/c2ccc(O)c(OC)c2)cc1 (stereo not given) | -1 | 3 | 3 | 3 | 2
Cc1ccc(C(C)C)c(OCCNC(=S)Nc2cccc3ccccc23)c1 | -2 | -31 | -4 | -4 | -1
O=C1CC(O)(C(F)(F)F)Oc2c1ccc1ccccc21 (stereo not given) | -2 | 93* | 8 | 15 | 30
CC(C)N1CCN(Cc2cccn2-c2cccnc2)CC1CCO (stereo not given) | 9.6* | 0 | -3 | 16 | -1
Cc1ccc(S(=O)(=O)n2nccc2-c2c(-c3ccccc3)noc2C)cc1 | 1 | -2 | 4 | 13 | -2
Cc1nc2ccccc2c(=O)n1/N=C/C=C/c1ccccc1 | 2 | -1 | -2 | 2 | -4
Cc1cc(C)cc(NC(=O)N2c3ccccc3NC(=O)CC2C)c1 (stereo not given) | 9.6* | -4 | 1 | 4 | -6
COC(=O)c1[nH]c2cc(C)ccc2c1NC(=O)CN1CCc2cc(OC)c(OC)cc2C1 | 0 | 97* | -8 | -1 | 4
Nc1nncn1C(=O)CCc1ccccc1 | 1 | -1 | 0 | 9 | 56*
COCCCNC(=O)/C(=C\c1cccn1C)NC(=O)c1cccs1 | -2 | 16 | 15 | 15 | 50*
O=C(c1cccs1)n1nc(-c2cccnc2)nc1NCc1ccco1 | -1 | -6 | 17 | 12 | 83*
Cc1cc(N2C3CCC2CC(O)(c2ccc(F)cc2)C3)nc(-c2ccccc2)n1 (stereo not given) | -1 | -1 | -12 | -4 | -7
Cc1nc(Sc2ccc(Br)cc2)c(C#N)c(C)c1[N+](=O)[O-] | 7 | 7 | -7 | 7 | 1
Cc1nn(-c2nc3ccccc3[nH]2)c(N)c1-c1ccc(Cl)cc1 | 11* | -11 | -9 | 0 | -6
CCN1C(=O)/C(=C\c2cccn2-c2ccc([N+](=O)[O-])cc2)N(CC)C1=S | 9.5* | -26 | 8 | 8 | -7
C=CCNCCOc1ccc(C)cc1[N+](=O)[O-] | 2 | 2 | -3 | 2 | -13
CCCN(CCC)C(=O)Cn1ccc(=N)c2ccccc21 | -2 | 46* | 3 | 16 | 34
COc1ccc(/C=C/C(=O)N2CCN(S(=O)(=O)c3ccccc3)CC2)cc1OC | -1 | 48* | 34 | 22 | 25
O=C(Nc1nnc(C2=COCCO2)o1)c1ccc(S(=O)(=O)N2CCCCC2)cc1 | -1 | -29 | -4 | 3 | -1
O=C(NCCCN1CCOCC1)c1cccnc1SCc1ccccc1Cl | 0 | -5 | -5 | 2 | -12
COc1cc2nc(/C=C/c3cc(OC)c(OC)c(OC)c3)sc2cc1SC | 9.7* | -26 | -9 | -10 | -15
CCC(C)(C)NC(=O)C(c1ccc(C)cc1)N(CCN1CCOCC1)C(=O)CNC(=O)c1cccs1 (stereo not given) | 1 | -2 | -2 | 7 | -27
CC12COC3(C(=O)Nc4ccccc4)CC1CCC32C (stereo not given) | -1 | -3 | -4 | 0 | -9

Assay outcomes as filed in PubChem.
